In ChEMBL document CHEMBL4387708, “Enhancement of Benzothiazoles as Pteridine Reductase-1 Inhibitors for the Treatment of Trypanosomatidic Infections” (J Med Chem, 2019):
The source made the active and inactive calls. The calls are words filed in the database; no cut-off is given here.

What was measured:
Trypanosoma brucei [1] = test: Inhibition of N-terminal His-tagged Trypanosoma brucei pteridine reductase 1 at 50 uM using di-hydrobiopterine as substrate measured at 1 min interval for 50 mins in presence of NADPH relative to control
In short: (§1)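 Photometric PTR1 assay with NADPH and dihydrobiopterin substrate. H₄B formation is coupled non-enzymatically to cytochrome c reduction, read as signal increase at 550 nm.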

Cytochrome P450 2C19 = Cytochrome P450 2C19 (Homo sapiens, UniProt P33261); test: Inhibition of human CYP2C19 expressed in baculovirus infected insect cells using beetle D-luciferin as substrate preincubated for 30 mins followed by NADPH addition and measured after 30 mins by CYP450-Glo assay
[2] = Selectivity ratio of IC50 for Leishmania major pteridine reductase 1 to IC50 for N-terminal His-tagged Trypanosoma brucei pteridine reductase 1
Trypanosoma brucei [3] = test: Growth inhibition of Trypanosoma brucei bloodstream forms at 10 uM measured after 72 hrs by resazurin-based fluorescence assay relative to control; type: organism-based; details: Trypanosoma brucei, read-out: GI
[4] = Cytotoxicity against human U2OS cells assessed as reduction in cell number; type: cell-based
[5] = Cytotoxicity against human THP1 cells after 72 hrs by MTT assay; type: cell-based, THP-1; details: read-out: NOAEL
[6] = Cytotoxicity against human A549 cells after 48 hrs by Celltiter-glo assay; type: cell-based
Cytochrome P450 3A4 = Cytochrome P450 3A4 (Homo sapiens, UniProt P08684); test: Inhibition of human CYP3A4 expressed in baculovirus infected insect cells using beetle D-luciferin as substrate preincubated for 30 mins followed by NADPH addition and measured after 30 mins by CYP450-Glo assay
Cytochrome P450 1A2 = molecular target: T1, Cytochrome P450 1A2 (Homo sapiens, UniProt P05177); test: Inhibition of human CYP1A2 expressed in baculovirus infected insect cells using beetle D-luciferin as substrate preincubated for 30 mins followed by NADPH addition and measured after 30 mins by CYP450-Glo assay
T1 sequence (P05177 whole entry): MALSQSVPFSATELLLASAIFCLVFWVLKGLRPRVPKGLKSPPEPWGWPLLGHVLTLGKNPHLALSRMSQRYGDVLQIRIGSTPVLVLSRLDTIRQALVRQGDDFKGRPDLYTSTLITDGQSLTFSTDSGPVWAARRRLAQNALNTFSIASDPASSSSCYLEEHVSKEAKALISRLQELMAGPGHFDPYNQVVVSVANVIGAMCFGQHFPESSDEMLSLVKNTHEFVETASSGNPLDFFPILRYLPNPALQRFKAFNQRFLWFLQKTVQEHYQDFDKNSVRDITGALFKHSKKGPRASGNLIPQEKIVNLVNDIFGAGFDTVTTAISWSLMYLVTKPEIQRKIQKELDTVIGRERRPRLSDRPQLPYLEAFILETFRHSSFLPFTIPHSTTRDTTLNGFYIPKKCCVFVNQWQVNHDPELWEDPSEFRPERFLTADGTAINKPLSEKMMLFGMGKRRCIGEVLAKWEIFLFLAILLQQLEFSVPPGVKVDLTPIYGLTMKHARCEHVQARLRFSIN

[7] = molecular target: Voltage-gated inwardly rectifying potassium channel KCNH2 (Homo sapiens, UniProt Q12809); test: Displacement of Tracer Red from human ERG by fluorescence polarization assay
Cytochrome P450 2D6 = Cytochrome P450 2D6 (Homo sapiens, UniProt P10635); test: Inhibition of human CYP2D6 expressed in baculovirus infected insect cells using beetle D-luciferin as substrate preincubated for 30 mins followed by NADPH addition and measured after 30 mins by CYP450-Glo assay
Trypanosoma cruzi = test: Growth inhibition of trypomastigote form of Trypanosoma cruzi Y infected in human U2OS cells at 50 uM measured after 72 hrs by DRAQ5 DNA dye based confocal microscopic analysis relative to control; type: organism-based; details: for growth inhibition (GI): trypanosoma cruzi, 50 µM; for inhibition at 50 µM: Trypanosoma cruzi, Y, U2OS, read-out: GI
[8] = Inhibition of N-terminal His-tagged Trypanosoma brucei pteridine reductase 1 using di-hydrobiopterine as substrate measured at 1 min interval for 50 mins in presence of NADPH; in short: as §1
Cytochrome P450 2C9 = Cytochrome P450 2C9 (Homo sapiens, UniProt P11712); test: Inhibition of human CYP2C9 expressed in baculovirus infected insect cells using beetle D-luciferin as substrate preincubated for 30 mins followed by NADPH addition and measured after 30 mins by CYP450-Glo assay
Pteridine reductase 1 = molecular target: T2, Pteridine reductase 1 (Leishmania major, UniProt Q01782); test: Inhibition of Leishmania major pteridine reductase 1 using di-hydrobiopterine as substrate in presence of NADPH; in short: as §1
T2 sequence (Q01782 whole entry): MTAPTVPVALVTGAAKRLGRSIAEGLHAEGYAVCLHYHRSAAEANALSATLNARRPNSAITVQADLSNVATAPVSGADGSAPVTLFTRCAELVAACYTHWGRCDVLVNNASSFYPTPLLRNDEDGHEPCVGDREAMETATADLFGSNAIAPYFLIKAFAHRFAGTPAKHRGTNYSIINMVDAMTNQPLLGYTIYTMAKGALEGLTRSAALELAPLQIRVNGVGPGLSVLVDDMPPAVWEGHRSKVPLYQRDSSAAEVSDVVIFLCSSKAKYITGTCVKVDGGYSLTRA

[9] = Mitochondrial toxicity in human 786-O cells measured after 6 hrs by MitoTracker Red chloromethyl-X-rosamine based assay; type: cell-based, 786-0
Leishmania infantum = test: Growth inhibition of luciferase expressing Leishmania infantum axenic amastigotes infected in human THP1 cells at 10 uM measured after 72 hrs by steady-glo luminescence assay relative to control; type: organism-based; details: for growth inhibition (GI): leishmania infantum, 72 h, 10 µM; for inhibition at 10 µM: Leishmania infantum, THP-1, 72 h, read-out: GI
[10] = molecular target: T3, Pteridine reductase 1 (Leishmania major) (UniProt Q01782); test: Inhibition of Leishmania major pteridine reductase 1 at 50 uM using di-hydrobiopterine as substrate in presence of NADPH relative to control; in short: as §1
T3 sequence (whole entry): T2 sequence (Q01782 whole entry)

Chain of Cytochrome P450 2D6 (P10635 whole entry): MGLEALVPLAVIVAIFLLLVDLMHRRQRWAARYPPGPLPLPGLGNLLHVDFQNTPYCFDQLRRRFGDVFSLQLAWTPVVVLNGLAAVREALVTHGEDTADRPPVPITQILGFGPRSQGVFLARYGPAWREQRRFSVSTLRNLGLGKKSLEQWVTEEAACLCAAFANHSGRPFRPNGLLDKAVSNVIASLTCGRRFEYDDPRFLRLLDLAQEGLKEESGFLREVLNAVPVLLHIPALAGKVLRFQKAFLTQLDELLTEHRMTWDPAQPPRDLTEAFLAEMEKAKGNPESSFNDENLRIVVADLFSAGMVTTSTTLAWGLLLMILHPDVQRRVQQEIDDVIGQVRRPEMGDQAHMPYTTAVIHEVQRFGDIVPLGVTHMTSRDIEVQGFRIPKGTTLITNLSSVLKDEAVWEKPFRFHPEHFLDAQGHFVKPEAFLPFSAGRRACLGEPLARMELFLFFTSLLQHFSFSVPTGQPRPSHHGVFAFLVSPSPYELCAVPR
Chain of Cytochrome P450 3A4 (P08684 whole entry): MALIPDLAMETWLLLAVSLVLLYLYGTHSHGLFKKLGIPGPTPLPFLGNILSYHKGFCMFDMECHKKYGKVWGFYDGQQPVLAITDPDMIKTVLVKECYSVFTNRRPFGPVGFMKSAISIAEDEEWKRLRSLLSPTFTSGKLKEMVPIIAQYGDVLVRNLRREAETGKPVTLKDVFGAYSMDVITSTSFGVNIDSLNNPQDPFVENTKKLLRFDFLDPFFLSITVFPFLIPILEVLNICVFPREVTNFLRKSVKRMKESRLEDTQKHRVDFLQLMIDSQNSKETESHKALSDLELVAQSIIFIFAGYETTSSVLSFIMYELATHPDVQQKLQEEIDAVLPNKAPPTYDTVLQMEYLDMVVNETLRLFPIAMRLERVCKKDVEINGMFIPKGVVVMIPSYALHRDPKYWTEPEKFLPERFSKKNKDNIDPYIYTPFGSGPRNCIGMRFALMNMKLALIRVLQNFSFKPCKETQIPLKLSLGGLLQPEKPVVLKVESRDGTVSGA
Chain of Voltage-gated inwardly rectifying potassium channel KCNH2 (Q12809 whole entry): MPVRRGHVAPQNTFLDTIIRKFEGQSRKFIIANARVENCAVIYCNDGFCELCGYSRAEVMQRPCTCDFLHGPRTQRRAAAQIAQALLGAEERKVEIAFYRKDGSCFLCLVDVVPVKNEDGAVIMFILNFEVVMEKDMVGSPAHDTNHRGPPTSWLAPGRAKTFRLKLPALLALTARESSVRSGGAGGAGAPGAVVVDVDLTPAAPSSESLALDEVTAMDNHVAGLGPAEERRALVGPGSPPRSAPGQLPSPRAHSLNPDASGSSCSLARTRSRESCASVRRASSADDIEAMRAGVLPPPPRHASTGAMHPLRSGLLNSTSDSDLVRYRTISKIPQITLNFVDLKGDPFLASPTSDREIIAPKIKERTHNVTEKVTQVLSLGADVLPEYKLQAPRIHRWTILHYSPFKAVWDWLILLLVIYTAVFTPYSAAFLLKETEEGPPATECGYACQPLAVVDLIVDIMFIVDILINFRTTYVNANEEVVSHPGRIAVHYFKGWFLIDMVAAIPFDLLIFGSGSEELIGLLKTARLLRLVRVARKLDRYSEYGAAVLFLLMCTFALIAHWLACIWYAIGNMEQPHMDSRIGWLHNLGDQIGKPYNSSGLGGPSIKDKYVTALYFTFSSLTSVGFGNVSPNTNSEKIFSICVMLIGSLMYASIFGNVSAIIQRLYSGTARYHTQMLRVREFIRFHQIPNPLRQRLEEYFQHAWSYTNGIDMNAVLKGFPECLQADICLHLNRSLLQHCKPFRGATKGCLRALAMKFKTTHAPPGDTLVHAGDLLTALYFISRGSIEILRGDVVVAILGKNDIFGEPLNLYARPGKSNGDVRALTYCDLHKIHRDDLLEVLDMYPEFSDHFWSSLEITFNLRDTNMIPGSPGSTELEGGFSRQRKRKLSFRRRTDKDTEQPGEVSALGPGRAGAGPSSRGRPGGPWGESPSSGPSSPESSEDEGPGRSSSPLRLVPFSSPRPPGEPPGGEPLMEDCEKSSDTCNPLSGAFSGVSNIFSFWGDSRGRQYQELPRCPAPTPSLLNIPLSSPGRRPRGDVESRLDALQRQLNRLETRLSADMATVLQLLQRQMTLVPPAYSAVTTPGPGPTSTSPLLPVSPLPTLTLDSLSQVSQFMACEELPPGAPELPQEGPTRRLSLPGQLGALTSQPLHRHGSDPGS
Chain of Cytochrome P450 2C9 (P11712 whole entry): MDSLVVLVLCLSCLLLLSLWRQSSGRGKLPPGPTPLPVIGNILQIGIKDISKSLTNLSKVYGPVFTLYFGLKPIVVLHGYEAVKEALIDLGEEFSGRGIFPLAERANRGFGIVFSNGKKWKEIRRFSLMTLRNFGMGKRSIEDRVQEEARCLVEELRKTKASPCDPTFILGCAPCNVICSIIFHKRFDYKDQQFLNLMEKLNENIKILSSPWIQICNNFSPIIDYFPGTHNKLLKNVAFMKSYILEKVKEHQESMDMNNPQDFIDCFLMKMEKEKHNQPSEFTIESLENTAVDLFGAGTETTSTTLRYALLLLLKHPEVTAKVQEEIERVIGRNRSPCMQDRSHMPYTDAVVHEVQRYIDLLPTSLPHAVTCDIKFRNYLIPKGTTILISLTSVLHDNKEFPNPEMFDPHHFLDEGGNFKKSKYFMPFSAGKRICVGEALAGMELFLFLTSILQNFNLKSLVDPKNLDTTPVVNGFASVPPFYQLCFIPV
Chain of Cytochrome P450 2C19 (P33261 whole entry): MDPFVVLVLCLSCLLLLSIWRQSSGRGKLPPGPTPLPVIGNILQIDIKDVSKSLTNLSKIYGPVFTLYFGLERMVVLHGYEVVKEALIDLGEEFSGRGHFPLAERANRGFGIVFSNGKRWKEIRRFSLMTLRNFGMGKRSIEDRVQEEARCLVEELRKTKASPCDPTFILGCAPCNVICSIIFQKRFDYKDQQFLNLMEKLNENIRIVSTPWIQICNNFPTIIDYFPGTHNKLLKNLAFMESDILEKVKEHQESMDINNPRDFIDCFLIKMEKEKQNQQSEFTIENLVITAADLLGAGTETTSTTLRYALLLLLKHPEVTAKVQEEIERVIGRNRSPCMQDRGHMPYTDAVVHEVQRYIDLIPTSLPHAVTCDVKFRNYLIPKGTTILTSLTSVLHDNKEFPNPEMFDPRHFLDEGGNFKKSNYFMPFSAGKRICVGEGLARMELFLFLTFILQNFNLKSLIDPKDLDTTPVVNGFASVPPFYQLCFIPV

SMILES	inhibition (Trypanosoma brucei [1]) [%]	IC50 (Cytochrome P450 2C19) [µM]	Ratio IC50 [2]	inhibition at 10 µM (Trypanosoma brucei [3]) [%]	GI50 [4] [µM]	MNTC at 72 h [5] [µM]	GI50 at 48 h [6] [µM]	IC50 (Cytochrome P450 3A4) [µM]	IC50 (Cytochrome P450 1A2) [µM]	IC50 [7] [µM]	IC50 (Cytochrome P450 2D6) [µM]	growth inhibition (GI) (Trypanosoma cruzi)	IC50 [8] [µM]	IC50 (Cytochrome P450 2C9) [µM]	IC50 (Pteridine reductase 1; read-out: IC50) [µM]	IC50 at 6 h [9] [µM]	growth inhibition (GI) (Leishmania infantum)	inhibition [10]	inhibition at 50 µM (Trypanosoma cruzi) [%]	other results
N#Cc1ccc(CNC(=O)c2ccc3nc(N)sc3c2)cc1	> 60	> 25	2 to 100	8	> 25	> 25	> 25	> 25	> 25	> 25	> 25	Non-Toxic	42.9	> 25	73.3	> 25	Non-Toxic	> 60%	–	–
COC(=O)c1ccc(CS(=O)(=O)c2ccc3nc(N)sc3c2)cc1	> 60	< 10	2 to 100	14	> 25	> 25	> 25	10 to 25	> 25	> 25	< 10	Non-Toxic	> 100	10 to 25	65.9	> 25	–	> 60%	–	inhibition at 10 µM (Leishmania infantum): 12%
Nc1nc2ccc(C(=O)NC(c3ccccc3)c3ccccc3)cc2s1	> 60	< 10	2 to 100	10	> 25	> 25	> 25	< 10	> 25	> 25	< 10	–	18.5	< 10	88.5	> 25	–	> 60%	37.8	inhibition at 10 µM (Leishmania infantum): 15%
COC(=O)c1ccc(COc2ccc3nc(N)sc3c2)cc1	> 60	< 10	2 to 100	22	> 25	10 to 25	> 25	10 to 25	> 25	10 to 25	> 25	–	1.7	> 25	66.6	> 25	Non-Toxic	> 60%	8.79	–
CS(=O)(=O)c1ccc2nc(N)sc2c1	> 60	> 25	2 to 100	17	> 25	> 25	> 25	> 25	> 25	> 25	> 25	–	34.2	> 25	32.9	> 25	Non-Toxic	> 60%	17.4	–
Nc1nc2ccc(OCc3ccccc3)cc2s1	> 60	> 25	2 to 100	28	> 25	> 25	> 25	10 to 25	< 10	< 10	< 10	Non-Toxic	13.4	> 25	–	> 25	Non-Toxic	inactive	–	IC50 (Pteridine reductase 1): Not Active
Nc1nc2c(C(=O)N(Cc3ccccc3)Cc3ccc(Cl)c(Cl)c3)cc(O)c(O)c2s1	> 60	10 to 25	2 to 100	25	10 to 25	10 to 25	> 25	< 10	< 10	< 10	< 10	Non-Toxic	11.4	< 10	15.2	> 25	Non-Toxic	> 60%	–	–
